Compounds with a hit are over-represented: about 1.5% of the library has one in this group of screens.
NR2E3 ag-1 – inhibitors of NR2E3-RetCOR corepressor binding, primary screen, NR2E3 agonist project, biochemical, TR-FRET, GST-NR2E3, biotin-RetCOR | Photoreceptor-specific nuclear receptor (Homo sapiens), Q9Y5X4 | 1536-well | inhibition of corepressor binding, % at 4.78 µM | 320,000 compounds, 0.12% hits | AID 2300, 2010;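 active = percent inhibition above the cutoff of mean plus 3 SD of all tested compounds, set per screening campaign, cut at about 20% in these data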;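 note: 0% = DMSO wells and 100% = biotin wells as full block of FRET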
Target sequence (Q9Y5X4 whole entry, looked up): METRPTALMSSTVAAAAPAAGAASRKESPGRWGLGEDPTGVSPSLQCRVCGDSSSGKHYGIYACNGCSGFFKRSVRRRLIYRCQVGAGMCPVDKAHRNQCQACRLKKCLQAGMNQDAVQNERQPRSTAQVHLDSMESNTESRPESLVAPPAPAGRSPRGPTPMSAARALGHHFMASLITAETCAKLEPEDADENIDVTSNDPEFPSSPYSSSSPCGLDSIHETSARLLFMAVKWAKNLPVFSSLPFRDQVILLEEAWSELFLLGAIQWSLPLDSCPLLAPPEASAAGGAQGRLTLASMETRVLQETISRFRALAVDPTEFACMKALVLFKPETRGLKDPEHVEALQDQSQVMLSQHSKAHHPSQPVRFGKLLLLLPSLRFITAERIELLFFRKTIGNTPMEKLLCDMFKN
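Test system: GST-NR2E3 and biotin-RetCOR proteins | Quantity: 1.35 nM GST-tagged NR2E3 final | Medium: Tris pH 7.5 | Also added: 7 nM biotin-RetCOR | Dosing: Compound at 4.8 µM, single dose | Timing: 5 h at 4 °C | Detection: Time-resolved FRET | Read-out basis: Percent inhibition | Benchmarks: Biotin wells as high control, 0.6% DMSO wells as low control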
NR2E3 ag-2 – NR2E3 agonists in two-hybrid cells, primary screen, cell-based, luminescence, CHO-S, Gal4-NCOR/VP16-NR2E3. Photoreceptor-specific nuclear receptor (Homo sapiens), Q9Y5X4. inhibition of corepressor binding, % at 3.98 µM. luciferase. 360,000 compounds, 0.35% hits;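 active = inhibition above the mean of all tested compounds plus 3 SD, cut at about 70% in these data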;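 note: 0% = DMSO with NR2E3 transfected cells and 100% = cells lacking NR2E3 construct; higher means lower luciferase signal from less NR2E3 corepressor binding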
PG9 binder – binders of HIV-1 gp120 antibody PG9, primary screen, biochemical, TR-FRET | TR-FRET gp120-PG9 antibody binding | AID 624416, 2012 | 360,000 compounds, 0.43% hits | inhibition, % at 6.7 µM; in the data active = inhibition above about 8.5%
NR1D1 modulator – modulators of Rev-erb alpha DNA binding, primary screen, biochemical, FITC-DNA, fluorescence polarization, uHTS | AID 1259318, 2017 | Rev-erbα–FITC-DNA binding, 90 min | activity, % at 10 µM | 370,000 compounds, 0.79% hits | Nuclear receptor subfamily 1 group D member 1 (Homo sapiens), P20393;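 active = activity above about 14%, limit read from the data; passing the limit was not always enough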;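 note: 0% = DMSO wells with 35 nM protein and 100% = DMSO wells with 750 nM protein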
NR1D1 mod conf – modulators of Rev-erb alpha DNA binding, confirmation, biochemical, FITC-DNA, fluorescence polarization, single point. activation, % at 25 µM. 90 min. 3,000 compounds, 61% hits. AID 1259319, 2017. shares compounds with NR1D1 modulator;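 active = activation at or above a set limit, or at least 3 SD above the negative control mean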;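 note: 0% = 35 nM protein with DMSO and 100% = 750 nM protein high control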
RORg DNA counter – modulation of RORgamma DNA binding, dose response, counter-screen for Rev-erb alpha modulator project, biochemical, fluorescence polarization, FITC-DNA | purified RORgamma protein-FITC-DNA binding | 910 compounds, 8% hits | shares compounds with NR1D1 modulator | IC50, µM | AID 1259320, 2017;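 active = Compounds whose fitted half-maximal concentration for disrupting protein-DNA binding is below 10 micromolar; the record names Rev-erb in its text, so the target is in doubt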
An asterisk follows results filed as active; i = inactive; x = not tested or not shown.

SMILES | NR2E3 ag-1 | NR2E3 ag-2 | PG9 binder | NR1D1 modulator | NR1D1 mod conf | others
COc1ccc(C(=O)N=c2sc3ccccc3n2C)cc1 | 2.1 | -156.6 | 2.4 | 51.9* | 23.1*
Cc1cc(=O)oc2cc(NC(=O)c3c(Cl)cnn3C)ccc12 | 0.6 | -60.8 | 0.9 | 20.9* | 5.3
CCCn1c(CN(C)Cc2ccccc2)nc2c1c(=O)n(C)c(=O)n2C | 0.1 | 20.7 | 1.4 | -5.0 | x
COc1ccc2c(/C=C/c3cc[n+](C)cc3)c[nH]c2c1 | -6.8 | -13.0 | -26.8 | 45.7* | 31.2* | RORg DNA counter=>40
COc1ccccc1-n1cnc2sc(-c3ccccc3)cc2c1=O | -0.2 | -27.9 | 1.2 | 20.5* | 5.3
Cn1c(=O)cc(OCC(=O)N2CCN(c3ccccc3Cl)CC2)c2ccccc21 | x | x | x | -3.8 | x
C=CCNC(=O)CN(C(=O)Cc1ccc(Cl)nc1)c1cccc(Br)c1 | x | x | x | -4.5 | x
CCOC(=O)C1CCCN(C2=NC(=O)/C(=C/c3ccc(N(C)C)cc3)S2)C1 (stereo not given) | -0.1 | -41.5 | -13.7 | 26.8* | 16.1
COC(=O)Cn1c(C)c(/C=C/c2cc[n+](C)cc2)c2ccccc21 | x | -15.1 | -9.6 | 154.1* | 113.7* | RORg DNA counter=>40
COc1ccc(CNC(=O)CS(=O)(=O)Cc2nc(-c3ccc(OC)cc3)oc2C)cc1 | -2.3 | -25.8 | -0.3 | 1.1 | x
COCCCn1c(C(=O)NCCC2=CCCCC2)cc2c(=O)n3cccc(C)c3nc21 | -1.4 | -15.6 | 1.0 | 62.3* | 39.9* | RORg DNA counter=>40
COc1cc(OC)cc(C(=O)N(Cc2ccco2)c2c(N)n(Cc3ccccc3)c(=O)[nH]c2=O)c1 | x | 10.1 | -1.6 | 17.5* | -4.1
C=C(C)CSc1nc(N)c(C#N)c(-c2ccc(C)cc2)c1C#N | 6.0 | -30.1 | -2.5 | 23.7* | 18.2*
COc1ccc(-c2nc(-c3ccccn3)ncc2S(C)(=O)=O)cc1 | 4.0 | -18.9 | -1.5 | -3.1 | x
CCc1ccc(-c2cc3c(=O)n(CC(=O)N4CCCC4)nc(C)n3n2)cc1 | -1.8 | 18.1 | -0.8 | 49.4* | 19.9*
C=CCNc1nc(-c2c(C)nc3sccn23)cs1 | -3.4 | -9.7 | -4.7 | -0.7 | x
CCc1ccc2c(COC(=O)c3n[nH]c4ccccc34)cc(=O)oc2c1 | 5.2 | -52.0 | -0.8 | 10.3 | x
CN(C)[C@@H]1CCN(c2cccc3c2S(=O)(=O)N2CC[C@@H](C2)O3)C1 | x | x | x | -2.4 | x
COc1ccc(-c2csc3nc(-c4ccc(C)cc4)oc(=O)c23)cc1OC | 2.3 | -1.0 | 0.5 | 27.4* | -3.6
CS(=O)(=O)Nc1ccc(-c2ccc(/C=C3\SC(N)=NC3=O)o2)cc1 | -4.8 | -8.8 | -11.6 | 44.2* | 33.0* | RORg DNA counter=>40
C=COC(=O)c1sc2nc(C)cc(C)c2c1N | 1.4 | -34.0 | 0.5 | 24.3* | 13.2
Cc1nn(-c2ccc(Cl)c(Cl)c2)c(=O)c2ccccc12 | -4.1 | -36.3 | -1.4 | 48.2* | 41.1* | RORg DNA counter=>40
C#C[C@]1(O)CCC2C3CCC4=Cc5oncc5C[C@]4(C)C3CC[C@@]21C (stereo not given in full) | x | x | x | 6.7 | x
COC(=O)c1sc2nc(C)cc(C)c2c1N | -0.1 | -47.5 | 1.9 | 11.0 | x
O=S(=O)(c1cccc2nsnc12)N1CCOCC1 | -1.6 | -13.0 | 1.2 | 1.1 | x
SMILES | NR2E3 ag-1 | NR2E3 ag-2 | PG9 binder | NR1D1 modulator | NR1D1 mod conf | others
COc1ccc(NC(=O)c2sc3nc(N4CCCC4)c4c(c3c2N)CC(C)(C)OC4)c(OC)c1 | 3.7 | -30.2 | 1.3 | 53.3* | 29.8* | RORg DNA counter=i
O=C1COc2ccc(C(=O)CSc3nc4ccccc4c(=O)n3-c3ccc(Cl)c(Cl)c3)cc2N1 | 1.8 | 1.4 | -0.2 | 25.8* | 6.7
COc1ccc2c(C=O)c[nH]c2c1 | -2.7 | 11.2 | 0.5 | -0.6 | x
CCCc1cc(=O)oc2cc(OCC(=O)N3CCc4ccccc43)ccc12 | 3.4 | -5.3 | 1.7 | 20.9* | 8.5
CCN1C(=O)CSC1=NC12CC3CC(CC(C3)C1)C2 | 2.4 | -12.4 | -0.3 | 49.1* | 58.4* | RORg DNA counter=>40
C=CCN(C(=O)[C@@H](C)[C@@H](O)c1ccc2ccccc2c1)c1ccccc1 | x | x | x | -0.3 | x
O=C(CSc1nnc(NC(=O)C2CC2)s1)NCc1ccc(F)cc1 | 0.5 | 7.6 | -0.1 | -0.3 | x
CCc1c(C(=O)Nc2ccc(OC)cc2)[nH]c(C)c1C(C)=O | 0.9 | -20.1 | 0.7 | -4.1 | x
O=C(NCc1ccco1)c1ccc(Cn2c(=O)c3sccc3n(Cc3cccc(F)c3)c2=O)cc1 | 3.9 | -21.0 | -0.6 | 34.3* | 36.7* | RORg DNA counter=>40
O=C1CCCC(=O)C1C(=O)c1ccc(C(F)(F)F)cc1[N+](=O)[O-] | x | x | x | -8.3 | x
O=C1CCCC(O)=C1C=Nc1ccc2c(c1)oc1ccccc12 | 0.6 | -23.9 | 0.4 | 29.9* | 28.3*
Cc1csc(SCC(=O)Nc2sc3c(c2C#N)CCC3)n1 | -0.8 | 1.4 | 0.5 | -5.9 | x
COC(=O)[C@]12C[C@H](CC(=O)N3CCOCC3)C(=O)N(Cc3ccccc3)C1=C[C@H](C(C)C)O[C@@H]2C1CC1 | x | x | -0.1 | 9.5 | x
O=S(=O)(c1ccccc1)N1CCC(n2nnc3cc(F)ccc32)CC1 | 0.9 | 6.5 | 0.7 | -8.5 | x
CC(C)C(=O)N1CCN(c2ccccc2NC(=S)NC(=O)Cc2ccccc2)CC1 | 1.4 | -48.6 | 0.1 | 17.2* | 1.7
COc1c(O)cccc1[C@@H](O)C1CCN(CCc2ccc(F)cc2)CC1 | 0.1 | 7.0 | 1.1 | 18.6* | 6.0
C[C@@H](CCCCC1(C)OCCO1)CCC(=O)N(c1ccccc1)c1ccccc1 | x | x | x | -4.4 | x
CC(C)CN1C(=O)[C@]2(CC(=O)N(C)C2c2ccccc2)c2cc(-n3cc(-c4ccccc4)nn3)ccc21 (stereo not given in full) | x | x | x | -6.0 | x
COC(=O)c1ccc2nc(Nc3nc4ccc(F)cc4s3)sc2c1 | -0.7 | 27.2 | 1.9 | 47.5* | 54.2*
O=C(Nc1ccc2nn(-c3ccccc3)nc2c1)c1ccc(Br)o1 | -10.8 | -38.4 | -11.1 | 36.6* | 26.0*
C=C1CC[C@H](O)C/C1=C/C=C1\CCC[C@]2(C)C([C@H](C)/C=C/[C@H](C)C(C)C)CC[C@@H]12 (stereo not given in full) | x | x | x | -3.6 | x
Cc1ccc(-c2cc(C(F)F)nc3sc4c(=O)[nH]cnc4c23)cc1 | 2.1 | -11.5 | 3.0 | 107.4* | 113.2* | RORg DNA counter=>40
Cn1c(SCC(=O)c2ccc3c(c2)NC(=O)CO3)nc2ccccc21 | -9.2 | -16.8 | 7.9 | 35.9* | 24.2*
NC(=O)OC[C@@H]1[C@H](NC(=O)/C(=N\OCC(=O)O)c2csc(N)n2)C(=O)N1S(=O)(=O)O | x | x | x | -1.3 | x
Cc1ccc(-n2nnnc2SCC(=O)c2c(N)n(C3CC3)c(=O)[nH]c2=O)cc1C | 1.6 | 19.7 | 1.6 | 20.8* | 13.5*

Assay outcomes: PubChem, several laboratories
